Data published in ChEMBL document CHEMBL1909507, “Substituted phenyl 4-(2-oxoimidazolidin-1-yl)benzenesulfonamides as antimitotics. Antiproliferative, antiangiogenic and antitumoral activity, and quantitative structure-activity relationships” (Eur J Med Chem, 2011).
Activity calls are given as the source filed them. The rule behind the calls is not given here.

Columns and labels:
M21 = assay: Antiproliferative activity against human M21 cells after 48 hrs by SRB assay; type: functional, cell-based; conditions: M21, 48 h
Outline: (§1)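 Adherent cells were seeded per line (e.g. HT-29 5000, M21 3500, MCF7 7500, CHO and CHO-VV 3-2 and CHO-TAX 5-6 1000 cells/well) and grown 24 h at 37 °C, 5% CO₂. DMSO-solubilized drug was diluted in medium and added at 1000–0.98 nM for 48 h. Cells were fixed with cold 10% TCA and stained with 0.1% sulforhodamine B, with absorbance read at 530–565 nm.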

MCF7 = assay: Antiproliferative activity against human MCF7 cells after 48 hrs by SRB assay; type: functional, cell-based; conditions: MCF7, 48 h; outline: as §1
HT-29 = assay: Antiproliferative activity against human HT-29 cells after 48 hrs by SRB assay; type: functional, cell-based; conditions: HT-29, 48 h; outline: as §1
[1] = Antiproliferative activity against mouse P388D1 after 48 hrs by SRB assay; conditions: P388D1, 48 h
[2] = Antiproliferative activity against mouse B16F0 after 48 hrs by SRB assay
MDA-MB-231 = assay: Displacement of N,N'-ethylenebis(iodoacetamide) from beta-tubulin colchicine-binding site in human MDA-MB-231 cells at 1000 times IC50 preincubated for 2 hrs before N,N'-ethylenebis(iodoacetamide) addition measured after 1.5 hrs by chemiluminescence assay; type: cell-based
Outline: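 EBI (100, final) was added for 1.5 h at 37 °C with drug present; control was 0.5% DMSO. Sonicated lysates (20 µg protein) were run on 10% SDS-PAGE and blotted with anti-β-tubulin TUB 2.1. The β-tubulin–EBI adduct was scored by ECL.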

CHO-VV 3-2 = assay: Ratio of IC50 for colchicine and vinblastine-resistant CHO-VV 3-2 cells to IC50 for CHO cells; type: functional, Cricetulus griseus
Outline: (§2)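 Each ratio is the IC50 in the resistant line divided by the IC50 in its parental line (CHO for CHO-TAX 5-6 and CHO-VV 3-2; CEM for CEM-VLB).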

CHO-TAX 5-6 = assay: Ratio of IC50 for paclitaxel-resistant CHO-TAX 5-6 cells to IC50 for CHO cells; type: functional, Cricetulus griseus; outline: as §2
[3] = Antiproliferative activity against human multidrug-resistant CEM/VLB cells after 48 hrs by SRB assay; type: functional
CCRF-CEM = assay: Ratio of IC50 for human multidrug-resistant CEM/VLB cells to IC50 for human CEM cells; type: functional; outline: as §2

Row | SMILES | IC50 (MCF7) [nM] | IC50 (HT-29) [nM] | IC50 (M21) [nM] | also measured
1 | CC(=O)O[C@H]1C(=O)[C@@]2(C)[C@H]([C@H](OC(=O)c3ccccc3)[C@]3(O)C[C@H](OC(=O)[C@H](O)[C@@H](NC(=O)c4ccccc4)c4ccccc4)C(C)=C1C3(C)C)[C@]1(OC(C)=O)CO[C@@H]1C[C@@H]2O [PACLITAXEL] | – | – | – | IC50 [1]: 35 nM; IC50 [2]: 28 nM
2 | CCCCCc1ccc(NS(=O)(=O)c2ccc(N3CCNC3=O)cc2)cc1 | > 1000 | 990 | 870 | –
3 | O=C(CI)NCCNC(=O)CI | – | – | – | Activity (MDA-MB-231): inactive
4 | O=C1NCCN1c1ccc(S(=O)(=O)Nc2ccc(OC(F)F)cc2)cc1 | 760 | 650 | 410 | –
5 | CCCCCCCc1ccc(NS(=O)(=O)c2ccc(N3CCNC3=O)cc2)cc1 | > 1000 | > 1000 | > 1000 | –
6 | CC[C@]1(O)C[C@@H]2CN(CCc3c([nH]c4ccccc34)[C@@](C(=O)OC)(c3cc4c(cc3OC)N(C)[C@H]3[C@@](O)(C(=O)OC)[C@H](OC(C)=O)[C@]5(CC)C=CCN6CC[C@]43[C@@H]65)C2)C1 [VINBLASTINE] | – | – | – | Ratio IC50 (CHO-VV 3-2): 3.9; Ratio IC50 (CHO-TAX 5-6): 0.41; IC50 [1]: 1.8 nM; IC50 [3]: 600 nM; IC50 [2]: 0.099 nM; Ratio IC50 (CCRF-CEM): 1579
7 | COc1cc2c(c(OC)c1OC)-c1ccc(OC)c(=O)cc1[C@@H](NC(C)=O)CC2 [COLCHICINE] | – | – | – | IC50 [1]: 28 nM; IC50 [3]: 360 nM; IC50 [2]: 13 nM
8 | CCCCOc1ccc(NS(=O)(=O)c2ccc(N3CCNC3=O)cc2)cc1 | 870 | 630 | 580 | –
9 | CCc1ccccc1NS(=O)(=O)c1ccc(N2CCNC2=O)cc1 | 350 | 240 | 180 | –
10 | O=C1NCCN1c1ccc(S(=O)(=O)Nc2ccc3c(c2)OCO3)cc1 | 460 | 280 | 190 | –

Further lines, with some results ahead:

Row | IC50 (MCF7) [nM] | IC50 (HT-29) [nM] | SMILES | IC50 (M21) [nM] | also measured
11 | 610 | 480 | Cc1ccc(NS(=O)(=O)c2ccc(N3CCNC3=O)cc2)cc1 | 260 | –
12 | 240 | 190 | O=C1NCCN1c1ccc(S(=O)(=O)Nc2ccc3c(c2)CCC3)cc1 | 130 | –
13 | 810 | 660 | CCc1ccc(NS(=O)(=O)c2ccc(N3CCNC3=O)cc2)cc1 | 480 | –
14 | 480 | 450 | O=C1NCCN1c1ccc(S(=O)(=O)Nc2ccc3c(c2)Cc2ccccc2-3)cc1 | 370 | –
15 | 170 | 220 | O=C1NCCN1c1ccc(S(=O)(=O)Nc2ccc(Cl)cc2)cc1 | 90 | –
16 | 240 | 300 | O=C1NCCN1c1ccc(S(=O)(=O)Nc2ccc(Br)cc2)cc1 | 130 | –
17 | > 1000 | 800 | COc1ccc(NS(=O)(=O)c2ccc(N3CCNC3=O)cc2)cc1 | 580 | –
18 | 470 | 280 | O=C1NCCN1c1ccc(S(=O)(=O)Nc2ccccc2)cc1 | 200 | –
